SENP1 FRET inh: blocks the human SENP1 SUMO protease catalytic domain | recombinant SENP1 catalytic domain, CyPet-SUMO1-YPet FRET cleavage | actives 0.21% (n = 360,000) | Q9P0U3 | AID 624204 | inhibition, % at 10 µM;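 active = inhibition at least 30% at 10 µM, raw YFP signal under a set limit, fluorescence ratio 0.5 to 1.5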
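Test system: human SENP1 catalytic domain; medium: Tris pH 8 buffer plus EDTA, NaCl, BME, BSA, NP40, catalase; incubation: 50 min reaction at room temperature; technique: FRET, CFP and YFP emission; controls: no-enzyme low control and enzyme-plus-DMSO high control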
Myeloid diff 2: promotes myeloid progenitor differentiation; actives 1% (n = 360,000); calls only at 10 µM; AID 624256; ER-HoxA9 myeloid progenitors, lysozyme-GFP differentiation, flow cytometry;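 active = normalized GFP-positive differentiation at or above the plate's own cutoff, the solvent-only control mean plus 3 SD; inconclusive = no clear call, values can overlap the other calls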;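 also: cells exposed to compound for four days before flow analysis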
VLA-4 inh: inhibition in a human VLA-4 binding assay; VLA-4 expressing cells, ligand binding flow cytometry; inhibition, % (about 7 µM as worked out from the volumes in the protocol); actives 0.2% (n = 330,000); AID 2557; in the data active = inhibition above about 50%
Platelet DG rel: modulates dense granule release in human platelets; inhibition, %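 (compounds screened at 7.5 µM in platelet-rich plasma)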; actives 0.22% (n = 300,000); human platelet-rich plasma, SFLLRN dense granule ATP release, luminescence;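 active = mean replicate score, as percent of positive control, at or above 50; inconclusive = mean below 50 but at least one replicate at or above 50; inactive = mean and every replicate below 50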
Each line names hits and unclear results; the compound was inactive in the other large screens. The list is not random: actives were taken first. Their share in the collection is about 1.5%.

NNC(=O)c1csc(-c2ccc(C(F)(F)F)cc2Cl)n1	Myeloid diff 2 active
COc1cc(O)oc1C=Nc1ccc(C(=O)O)cc1	Platelet DG rel 70
CCOc1ccc(NS(=O)(=O)c2cc(C(=O)N3CCN(c4ccccc4O)CC3)ccc2Cl)cc1	none (no result: VLA-4 inh, Platelet DG rel)
CCOC(=O)N1CCC(N2CCN(S(=O)(=O)c3ccc(C)cc3)CC2)CC1	none
COC(=O)C1CCN(C(=O)COC(=O)/C=C/c2ccc(O)c(OC)c2)CC1	none (no result: Platelet DG rel)
COc1ccc(/C=N/NC(=O)c2ccc(CSc3nc(C)cc(C)n3)cc2)c(OC)c1OC	Myeloid diff 2 active
Cc1ccc(NC(=O)CNC(=O)Cc2cccc3ccccc23)c(O)c1	none
CCC/C(C#Cc1ccc(N(C)C)cc1)=C1/c2ccccc2C(=O)N1c1ccccc1	Myeloid diff 2 active (no result: Platelet DG rel)
O=C(C[C@H]1C(=O)N(Cc2ccccc2)C[C@@H]1c1ccc(Br)cc1)Nc1ccc(Br)cc1	none (no result: VLA-4 inh, Platelet DG rel)
COCCN1Cc2cccc(C(=O)Nc3ccc(C)cc3)c2C1=O	none
CCOc1ccc(N2C(=O)CC(Sc3nc4ccc(OCC)cc4s3)C2=O)cc1 (stereo not given)	Platelet DG rel 56
Cc1cc(NS(=O)(=O)c2cn(C)nc2C)no1	Myeloid diff 2 active
COC(=O)CCCCCN1C(=O)/C(=C\c2ccncc2)SC1=S	none
COc1cc2c(cc1OC)-c1cc(NC3CCCCCC3)nc(=O)n1CC2	Platelet DG rel 82
Cc1ccccc1/C=N/n1c(-c2cc(-c3ccccc3)n[nH]2)n[nH]c1=S	none
CCCc1c(NC(=O)Nc2ccc(F)cc2)cnn1-c1ccc(Cl)cc1	Myeloid diff 2 active
Cc1ccc(S(=O)(=O)N2CC[C@@H]2C(=O)O)cc1	none
S=C(Nc1ccccc1)N1CCCCCC1	none
COc1ccc(Nc2cc3n(c(=O)n2)CCc2cc(OC)c(OC)cc2-3)c(C)c1	Platelet DG rel 80
COc1ccc(NC(=O)CCOc2ccccc2C)cc1S(=O)(=O)N1CCCCC1	none
CCOC(=O)[C@]12CCCC=C1N(Cc1ccccc1)C(=O)[C@H](CC(=O)NCC13CC4CC(CC(C4)C1)C3)C2	none (no result: VLA-4 inh, Platelet DG rel)
COc1cccc(/C=N/NC(=O)c2ccc3nc[nH]c3c2)c1O	none
COc1ccc(NS(=O)(=O)c2cc(NC(=O)Cc3n[nH]c(=O)c4ccccc34)ccc2OC)cc1	none (no result: VLA-4 inh, Platelet DG rel)
N/C(=N\OC(=O)c1cc(Br)ccc1Cl)c1ccccn1	none
C=CCN1C(=O)[C@@H]2Cc3c([nH]c4ccccc34)C(c3cc(OC)c(OC)c(OC)c3)N2C1=S (stereo not given in full)	Myeloid diff 2 active
CC1(C)CC(=O)N(c2cccc(C(F)(F)F)c2)C(=O)C1	none
O=C1c2ccccc2C(=O)c2cc(N3CCCCC3)ccc21	SENP1 FRET inh 95, Myeloid diff 2 active (no result: VLA-4 inh, Platelet DG rel)
COC(=O)c1ccc(N)c(N=CC2=C(O)CC(C)(C)CC2=O)c1	Myeloid diff 2 active
COc1ccc(-c2cc(C(F)(F)F)c(C#N)c(SCC(=O)Nc3nc(C)co3)n2)cc1	none
O=C(CCl)N1c2ccccc2Oc2ccc3ccccc3c21	Myeloid diff 2 active (no result: VLA-4 inh, Platelet DG rel)
CN(c1cccc(NC(=O)c2ccc(Cl)c(S(=O)(=O)N3CCOCC3)c2)c1)S(C)(=O)=O	Myeloid diff 2 active
COC(=O)CCCc1nc2ccccc2s1	none
CSc1nc2ccc(NC(=O)C3CC(=O)N(Cc4ccccc4)C3)cc2s1 (stereo not given)	Myeloid diff 2 active
COc1ccccc1OC(=O)CCc1nc2ccccc2s1	Myeloid diff 2 active
O=C(COC(=O)CSc1ccc(F)cc1)NNC(=O)c1ccc([N+](=O)[O-])cc1	none
CCOC(=O)C1CCN(CC(O)COc2ccc(C(C)(C)CC)cc2)CC1 (stereo not given)	none
CC(=O)c1ccc(NC(=O)C(C)Sc2nnc3ccccn23)cc1 (stereo not given)	none (no result: Platelet DG rel)
CCC(=O)N=c1ccn(C2=Nc3ccccc3NC2=C(C#N)C#N)cc1	none
CCCCn1nnc(NC(=O)c2sc3cc(Cl)ccc3c2Cl)n1	none
CNC(=O)/C(C#N)=C/c1c(N(Cc2ccccc2)Cc2ccccc2)nc2c(C)cccn2c1=O	none
OCCNc1ncnc2c1cnn2Cc1ccccc1	none
COC(=O)c1cc2c(ccn2-c2ccc(F)cc2)n1CC(C)C	none
CCn1c(SCC(=O)Nc2ccc3c(c2)OCO3)nc2c(c1=O)SC(C)C2 (stereo not given)	Myeloid diff 2 active
CC1(C)CC(=O)C(C=Nc2cc(C(=O)c3ccccc3)ccc2N)=C(O)C1	Myeloid diff 2 active
COC(=O)c1sc2cc([N+](=O)[O-])cc(SCC(C)C)c2c1N	Myeloid diff 2 active
COc1ccc(NC(=O)CSc2nnc(C)c3ccccc23)cc1	none
COc1ccc(-c2ccc3c(c2)c(Sc2ccccc2)c(-c2ccccc2)n3C)cn1	none (no result: VLA-4 inh, Platelet DG rel)
COc1ccc(S(=O)(=O)N(C)C[C@H]2Oc3ccc(NC(=O)c4ccncc4)cc3C(=O)N([C@H](C)CO)C[C@@H]2C)cc1	none (no result: Platelet DG rel)
COc1ccc(C(=O)CC2SC(N)=NC2=O)cc1 (stereo not given)	none
COc1cc2c(cc1OC)-c1cc(Nc3ccc4c(c3)OCCO4)nc(=O)n1CC2	Platelet DG rel 51
COc1ccc(Br)c(C(=O)Nc2cccc(S(=O)(=O)N3CCOCC3)c2)c1	none (no result: Platelet DG rel)
CN(C)C/C=C(\c1ccc(Br)cc1)c1cccnc1	none (no result: Platelet DG rel)
O=C(COC(=O)/C=C/c1ccc(F)cc1)Nc1cc(C(F)(F)F)ccc1N1CCOCC1	none
CC(C)C(=O)N1CCC1(C)C(=O)Nc1ccc2cn[nH]c2c1 (stereo not given)	none (no result: VLA-4 inh, Platelet DG rel)
CC(C)c1nc(SCC(=O)NC2CCCC2)c2ccccc2n1	Myeloid diff 2 active
O=S(=O)(Cc1ccccc1)C(CCCc1ccccc1)S(=O)(=O)Cc1ccccc1	Myeloid diff 2 active (no result: VLA-4 inh, Platelet DG rel)
C[C@H](CO)N1C[C@H](C)[C@@H](CN(C)C(=O)c2ccccn2)Oc2cc(Br)ccc2S1(=O)=O	none (no result: VLA-4 inh, Platelet DG rel)
Cc1cc(C)nc(NC(=S)Nc2cccc(Cl)c2Cl)c1	Myeloid diff 2 active
CSc1nc2ccc(S(=O)(=O)N3CCOCC3)cc2s1	none
CC(=O)c1ccc(OCC(=O)NC2CCCN(Cc3ccccc3F)C2)cc1 (stereo not given)	Myeloid diff 2 active (no result: VLA-4 inh)
CCOc1ccc2nc(SC3CC(=O)N(c4ccc(C)cc4)C3=O)sc2c1 (stereo not given)	none
Cc1ccc(-c2nc(-c3ccccn3)no2)cc1	Platelet DG rel 52
Cc1ccc(N=Nc2c(O)[nH]c3ccc(F)cc23)cc1	none
N/C(=N\OC(=O)c1ccc(Cl)cc1Cl)c1ccccn1	Platelet DG rel 56

Compound activity: PubChem BioAssay, several laboratories
